Laboratory results reported in ChEMBL document CHEMBL4000159, “Bartolosides E-K from a Marine Coccoid Cyanobacterium” (J Nat Prod, 2016).

Legend:
Format in all cases: functional, cell-based
[1] = tested on: T47D; assay: Cytotoxicity against human T47D cells assessed as decrease in cell viability after 48 hrs by MTT assay
Procedure, shortened: (§1)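 Cells grown in DMEM Glutamax with 10% FBS, 2.5 μg/mL fungizone, 100 IU/mL penicillin and 100 μg/mL streptomycin. Seeded at 3.3 × 10^4 cells/mL and left 24 h (37 °C, 5% CO2) to adhere. Pure compounds added as dilutions from 50 to 0.003 μg/mL for 48 h. MTT 0.5 mg/mL for 3 h, formazan dissolved in DMSO, absorbance read at 550 nm. Triplicates averaged; IC50 taken from dose–response curves.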

[2] = tested on: MG-63; assay: Cytotoxicity against human MG63 cells assessed as decrease in cell viability after 48 hrs by MTT assay; conditions: MG-63, 48 h; procedure, shortened: as §1
[3] = tested on: RKO; assay: Cytotoxicity against human RKO cells assessed as decrease in cell viability after 48 hrs by MTT assay; procedure, shortened: as §1

Structure (SMILES) | IC50 [1] | IC50 [2] | IC50 [3]
CCCCCCC(Cl)CCCCCc1c(O)cc(CCCCCCC(Cl)CCCC)cc1O[C@@H]1OC[C@@H](O)[C@H](O)[C@H]1O (some centres undefined) | 22 µM | 39 µM | 40 µM
CCCCCCCC(Cl)(Cl)CCCCCc1cc(O)c(CCCCCC(Cl)CCCCCC)c(O[C@@H]2OC[C@@H](O)[C@H](O)[C@H]2O)c1 (some centres undefined) | 59.8 µM | > 10 µM | > 10 µM
CCCCCCCCCCCCCc1cc(O)c(CCCCCC(Cl)CCCCCC)c(O[C@@H]2OC[C@@H](O)[C@H](O)[C@H]2O)c1 (some centres undefined) | > 10 µM | > 10 µM | > 10 µM
CCCCCCC(Cl)CCCCCc1cc(O)c(CCCCCC(Cl)CCCCCC)c(O[C@@H]2OC[C@@H](O)[C@H](O)[C@H]2O)c1 (some centres undefined) | > 10 µM | > 10 µM | > 10 µM
CCCCCCCC(Cl)CCCCCc1cc(O)c(CCCCCC(Cl)CCCCCC)c(O[C@@H]2OC[C@@H](O)[C@H](O)[C@H]2O)c1 (some centres undefined) | 23 µM | 22 µM | 40 µM
CCCCCCCCCC(Cl)CCCCCc1cc(O)c(CCCCCC(Cl)CCCCCC)c(O[C@@H]2OC[C@@H](O)[C@H](O)[C@H]2O)c1 (some centres undefined) | > 10 µM | > 10 µM | > 10 µM
CCCCCCCCC(Cl)CCCCCc1cc(O)c(CCCCCC(Cl)CCCCCC)c(O[C@@H]2OC[C@@H](O)[C@H](O)[C@H]2O)c1 (some centres undefined) | > 10 µM | > 10 µM | > 10 µM
CCCCCCCCCCCc1cc(O)c(CCCCCC(Cl)CCCCCC)c(O[C@@H]2OC[C@@H](O)[C@H](O)[C@H]2O)c1 (some centres undefined) | > 10 µM | > 10 µM | > 10 µM
